Test results from ChEMBL document CHEMBL4261490, “Exploring the links between peptoid antibacterial activity and toxicity” (Medchemcomm, 2017).
Square brackets hold non-standard residues; d marks the D form. Peptide text beside a SMILES is read from it. Gly(Nα-4-Cl-benzyl) = O=C(O)CNCc1ccc(Cl)cc1; N(4-F-Bzl)Gly = O=C(O)CNCc1ccc(F)cc1; Gly(N-(CH2)6NH2) = NCCCCCCNCC(=O)O; Gly(N-2-aminoethyl) = NCCNCC(=O)O; N(isopentyl)Gly = CC(C)CCNCC(=O)O; Nspe = C[C@H](NCC(=O)O)c1ccccc1; NhArg = N=C(N)NCCCCNCC(=O)O; Nphe = O=C(O)CNCc1ccccc1; Nlys = NCCCCNCC(=O)O

Tests used:
[1] = Selectivity index, ratio of ED50 for human HepG2 cells to MIC for Staphylococcus epidermidis clinical isolate; type: toxicity; conditions: read-out: Selectivity Index
[2] = Selectivity index, ratio of ED50 for human HepG2 cells to MIC for Escherichia coli K-12 W3110 ATCC 27325; type: toxicity; conditions: read-out: Selectivity Index
[3] = Selectivity index, ratio of ED50 for human HaCaT cells to MIC for Escherichia coli K-12 W3110 ATCC 27325; type: toxicity; conditions: read-out: Selectivity Index
[4] = Cytotoxicity against human HaCaT cells assessed as reduction in cell viability pretreated for 1 hr followed by DMEM addition measured after 24 hrs by alamar blue assay; type: cell-based; conditions: read-out: ED50
In short: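 HaCaT keratinocytes are grown in DMEM high glucose with 10% FBS and 1% P/S and seeded at 2x10^4 cells/well 24 h before treatment. Compound dilution series run 2–100 µM (5 mM DMSO stocks) in 50 µL for 1 h, then medium is added for 24 h at 37 °C, 5% CO2. alamarBlue is read after 1 h (Ex 540/Em 620). Triplicate, ≥2 occasions; ED50 from dose-response; amphotericin B positive control.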

[5] = Selectivity index, ratio of ED50 for human HaCaT cells to MIC for Staphylococcus epidermidis clinical isolate; type: toxicity; conditions: read-out: Selectivity Index
[6] = Selectivity index, ratio of ED50 for human HepG2 cells to MIC for Staphylococcus aureus 3R7089 strain Oxford/ATCC 9144; type: toxicity; conditions: read-out: Selectivity Index
[7] = Selectivity index, ratio of ED50 for human HaCaT cells to MIC for Staphylococcus aureus 3R7089 strain Oxford/ATCC 9144; type: toxicity; conditions: read-out: Selectivity Index
[8] = Cytotoxicity against human HepG2 cells assessed as reduction in cell viability pretreated for 1 hr followed by DMEM addition measured after 24 hrs by alamar blue assay; type: cell-based; conditions: read-out: ED50
In short: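 HepG2 cells are kept in DMEM high glucose with 10% heat-inactivated FBS and 1% P/S at 37 °C, 5% CO2, and seeded at 2x10^4 cells/well one day ahead. They are exposed to compounds (100 to 3 µM, from 5 mM DMSO stocks) in 50 µL for 1 h. Medium is then added and cells incubated 24 h. alamarBlue is read after 2 h (Ex 560/Em 600). Triplicate on ≥2 occasions; ED50 from dose-response; DMSO negative control.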

[9] = Selectivity index, ratio of ED50 for human HaCaT cells to MIC for Pseudomonas aeruginosa PAO1 ATCC 15692; type: toxicity; conditions: read-out: Selectivity Index
[10] = test system: Pseudomonas aeruginosa; assay: Antibacterial activity against Pseudomonas aeruginosa PAO1 ATCC 15692 incubated for 16 hrs under shaking condition; type: functional; conditions: PAO1 ATCC 15692, 16 h
In short: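 Broth microdilution (Andrews method) in Iso-sensitest broth. Overnight cultures are adjusted to A650 0.07 (0.5 McFarland) and diluted ten-fold. Compounds come from 5 mM DMSO stocks, 2-fold serially diluted, final 2–100 μM in a 1:1 inoculum:compound mix. Incubation is 37 °C for 16 h with shaking. MIC is the lowest concentration giving complete growth inhibition, read by absorbance; triplicate.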

[11] = Selectivity index, ratio of ED50 for human HepG2 cells to MIC for Pseudomonas aeruginosa PAO1 ATCC 15692; type: toxicity; conditions: read-out: Selectivity Index

SMILES | selectivity ratio [1] | selectivity ratio [2] | selectivity ratio [3] | CC50 at 24 h [4] [µM] | selectivity ratio [5] | selectivity ratio [6] | selectivity ratio [7] | CC50 at 24 h [8] [µM] | selectivity ratio [9] | MIC [10] [µM] | selectivity ratio [11]
NCCCCNCC(=O)N(CC(=O)N(CC(=O)N(CCCCN)CC(=O)N(CC(=O)N(CC(=O)N(CCCCN)CC(=O)N(CC(=O)N(CC(N)=O)Cc1ccc(F)cc1)Cc1ccc(F)cc1)Cc1ccc(F)cc1)Cc1ccc(F)cc1)Cc1ccc(F)cc1)Cc1ccc(F)cc1 (H-[Nlys][N(4-F-Bzl)Gly][N(4-F-Bzl)Gly][Nlys][N(4-F-Bzl)Gly][N(4-F-Bzl)Gly][Nlys][N(4-F-Bzl)Gly][N(4-F-Bzl)Gly]-NH2) | 15 | 3 | 6 | > 100 | 33 | 15 | 33 |  |  |  | 
NCCCCNCC(=O)N(CC(=O)N(CC(=O)N(CCCCN)CC(=O)N(CC(=O)N(CC(=O)N(CCCCN)CC(=O)N(CC(=O)N(CC(=O)N(CCCCN)CC(=O)N(CC(=O)N(CC(N)=O)Cc1ccccc1)Cc1ccccc1)Cc1ccccc1)Cc1ccccc1)Cc1ccccc1)Cc1ccccc1)Cc1ccccc1)Cc1ccccc1 (H-[Nlys][Nphe][Nphe][Nlys][Nphe][Nphe][Nlys][Nphe][Nphe][Nlys][Nphe][Nphe]-NH2) | 50 | 8 | 3 |  | 18 | 33 | 12 | > 100 |  |  | 
C[C@@H](c1ccccc1)N(CC(N)=O)C(=O)CN(Cc1ccc(F)cc1)C(=O)CN(CCCCN)C(=O)CN(C(=O)CN(Cc1ccc(F)cc1)C(=O)CN(CCCCN)C(=O)CN(C(=O)CN(Cc1ccc(F)cc1)C(=O)CN(CCCCN)C(=O)CN(C(=O)CN(Cc1ccc(F)cc1)C(=O)CNCCCCN)[C@@H](C)c1ccccc1)[C@@H](C)c1ccccc1)[C@@H](C)c1ccccc1 | 13 |  |  |  | 10 | 13 | 10 |  |  |  | 
C[C@@H](c1ccccc1)N(CC(N)=O)C(=O)CN(C(=O)CN(CCCCN)C(=O)CN(C(=O)CN(C(=O)CN(CCCCN)C(=O)CN(C(=O)CN(C(=O)CN(CCCCNC(=N)N)C(=O)CN(C(=O)CN(C(=O)CNCCCCNC(=N)N)[C@@H](C)c1ccccc1)[C@@H](C)c1ccccc1)[C@@H](C)c1ccccc1)[C@@H](C)c1ccccc1)[C@@H](C)c1ccccc1)[C@@H](C)c1ccccc1)[C@@H](C)c1ccccc1 (H-[NhArg][Nspe][Nspe][NhArg][Nspe][Nspe][Nlys][Nspe][Nspe][Nlys][Nspe][Nspe]-NH2) |  |  | 1 |  |  |  | 1 |  | 1 |  | 
NCCNCC(=O)N(CC(=O)N(CC(=O)N(CCN)CC(=O)N(CC(=O)N(CC(=O)N(CCN)CC(=O)N(CC(=O)N(CC(=O)N(CCN)CC(=O)N(CC(=O)N(CC(N)=O)Cc1ccccc1)Cc1ccccc1)Cc1ccccc1)Cc1ccccc1)Cc1ccccc1)Cc1ccccc1)Cc1ccccc1)Cc1ccccc1 (H-[Gly(N-2-aminoethyl)][Nphe][Nphe][Gly(N-2-aminoethyl)][Nphe][Nphe][Gly(N-2-aminoethyl)][Nphe][Nphe][Gly(N-2-aminoethyl)][Nphe][Nphe]-NH2) | 17 | 8 | 8 | > 100 | 17 |  |  | > 100 |  |  | 
C[C@@H](c1ccccc1)N(CC(N)=O)C(=O)CN(C(=O)CN(CCCCN)C(=O)CN(C(=O)CN(C(=O)CN(CCCCN)C(=O)CN(C(=O)CN(C(=O)CN(CCCCNC(=N)N)C(=O)CN(C(=O)CN(C(=O)CNCCCCN)[C@@H](C)c1ccccc1)[C@@H](C)c1ccccc1)[C@@H](C)c1ccccc1)[C@@H](C)c1ccccc1)[C@@H](C)c1ccccc1)[C@@H](C)c1ccccc1)[C@@H](C)c1ccccc1 (H-[Nlys][Nspe][Nspe][NhArg][Nspe][Nspe][Nlys][Nspe][Nspe][Nlys][Nspe][Nspe]-NH2) |  | 2 | 2 |  |  |  | 2 |  | 2 |  | 
CC(C)CCN(CC(=O)N(CC(N)=O)[C@@H](C)c1ccccc1)C(=O)CN(CCCCNC(=N)N)C(=O)CN(C(=O)CN(CCC(C)C)C(=O)CN(CCCCNC(=N)N)C(=O)CN(C(=O)CN(CCC(C)C)C(=O)CNCCCCNC(=N)N)[C@@H](C)c1ccccc1)[C@@H](C)c1ccccc1 (H-[NhArg][N(isopentyl)Gly][Nspe][NhArg][N(isopentyl)Gly][Nspe][NhArg][N(isopentyl)Gly][Nspe]-NH2) |  |  |  |  |  |  |  |  |  | > 100 | 
N=C(N)NCCCCNCC(=O)N(CC(=O)N(CC(=O)N(CCCCNC(=N)N)CC(=O)N(CC(=O)N(CC(=O)N(CCCCNC(=N)N)CC(=O)N(CC(=O)N(CC(=O)N(CCCCNC(=N)N)CC(=O)N(CC(=O)N(CC(N)=O)Cc1ccccc1)Cc1ccccc1)Cc1ccccc1)Cc1ccccc1)Cc1ccccc1)Cc1ccccc1)Cc1ccccc1)Cc1ccccc1 (H-[NhArg][Nphe][Nphe][NhArg][Nphe][Nphe][NhArg][Nphe][Nphe][NhArg][Nphe][Nphe]-NH2) |  |  | 17 | > 100 | 50 |  |  |  | 4 |  | 
C[C@@H](c1ccccc1)N(CC(N)=O)C(=O)CN(C(=O)CN(CCCCCCN)C(=O)CN(C(=O)CN(C(=O)CN(CCCCCCN)C(=O)CN(C(=O)CN(C(=O)CN(CCCCCCN)C(=O)CN(C(=O)CN(C(=O)CNCCCCCCN)[C@@H](C)c1ccccc1)[C@@H](C)c1ccccc1)[C@@H](C)c1ccccc1)[C@@H](C)c1ccccc1)[C@@H](C)c1ccccc1)[C@@H](C)c1ccccc1)[C@@H](C)c1ccccc1 (H-[Gly(N-(CH2)6NH2)][Nspe][Nspe][Gly(N-(CH2)6NH2)][Nspe][Nspe][Gly(N-(CH2)6NH2)][Nspe][Nspe][Gly(N-(CH2)6NH2)][Nspe][Nspe]-NH2) | 21 |  |  |  | 12 | 21 | 12 |  | 0 |  | 1
C[C@@H](c1ccccc1)N(CC(N)=O)C(=O)CN(C(=O)CN(CCCCNC(=N)N)C(=O)CN(C(=O)CN(C(=O)CN(CCCCNC(=N)N)C(=O)CN(C(=O)CN(C(=O)CN(CCCCN)C(=O)CN(C(=O)CN(C(=O)CNCCCCN)[C@@H](C)c1ccccc1)[C@@H](C)c1ccccc1)[C@@H](C)c1ccccc1)[C@@H](C)c1ccccc1)[C@@H](C)c1ccccc1)[C@@H](C)c1ccccc1)[C@@H](C)c1ccccc1 (H-[Nlys][Nspe][Nspe][Nlys][Nspe][Nspe][NhArg][Nspe][Nspe][NhArg][Nspe][Nspe]-NH2) |  |  | 6 | > 100 |  |  | 6 |  | 3 |  | 
C[C@@H](c1ccccc1)N(CC(N)=O)C(=O)CN(C(=O)CN(CCCCN)C(=O)CN(C(=O)CN(C(=O)CN(CCCCNC(=N)N)C(=O)CN(C(=O)CN(C(=O)CN(CCCCN)C(=O)CN(C(=O)CN(C(=O)CNCCCCNC(=N)N)[C@@H](C)c1ccccc1)[C@@H](C)c1ccccc1)[C@@H](C)c1ccccc1)[C@@H](C)c1ccccc1)[C@@H](C)c1ccccc1)[C@@H](C)c1ccccc1)[C@@H](C)c1ccccc1 (H-[NhArg][Nspe][Nspe][Nlys][Nspe][Nspe][NhArg][Nspe][Nspe][Nlys][Nspe][Nspe]-NH2) |  | 2 | 2 |  |  |  | 2 |  |  |  | 
NCCCCNCC(=O)N(CC(=O)N(CC(=O)N(CCCCN)CC(=O)N(CC(=O)N(CC(=O)N(CCCCN)CC(=O)N(CC(=O)N(CC(=O)N(CCCCN)CC(=O)N(CC(=O)N(CC(N)=O)Cc1ccc(F)cc1)Cc1ccc(F)cc1)Cc1ccc(F)cc1)Cc1ccc(F)cc1)Cc1ccc(F)cc1)Cc1ccc(F)cc1)Cc1ccc(F)cc1)Cc1ccc(F)cc1 (H-[Nlys][N(4-F-Bzl)Gly][N(4-F-Bzl)Gly][Nlys][N(4-F-Bzl)Gly][N(4-F-Bzl)Gly][Nlys][N(4-F-Bzl)Gly][N(4-F-Bzl)Gly][Nlys][N(4-F-Bzl)Gly][N(4-F-Bzl)Gly]-NH2) | 30 | 2 | 4 |  | 46 | 15 | 23 |  |  |  | 
NCCCCNCC(=O)N(CC(=O)N(CC(=O)N(CCCCN)CC(=O)N(CC(=O)N(CC(=O)N(CCCCN)CC(=O)N(CC(=O)N(CC(N)=O)Cc1ccc(Cl)cc1)Cc1ccc(Cl)cc1)Cc1ccc(Cl)cc1)Cc1ccc(Cl)cc1)Cc1ccc(Cl)cc1)Cc1ccc(Cl)cc1 (H-[Nlys][Gly(Nα-4-Cl-benzyl)][Gly(Nα-4-Cl-benzyl)][Nlys][Gly(Nα-4-Cl-benzyl)][Gly(Nα-4-Cl-benzyl)][Nlys][Gly(Nα-4-Cl-benzyl)][Gly(Nα-4-Cl-benzyl)]-NH2) | 12 |  |  |  | 11 | 8 | 7 |  | 1 |  | 1
